Measured values: ChEMBL document CHEMBL1122905, “4-Deoxypyrido[1',2':1,2]imidazo[5,4-c]rifamycin SV derivatives. A new series of semisynthetic rifamycins with high antibacterial activity and low gastroenteric absorption” (1985)
In brackets after ≈: the same amount, converted by molar mass.

Columns and labels:
Klebsiella pneumoniae = assay: Antimicrobial activity derived as minimum inhibitory concentration are determined using brain-heart infusion medium against Klebsiella Pneumoniae Ottaviani; assay type: functional
Summary of the method: (§1)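 Broth dilution in brain-heart infusion. Inoculum 10^6 cells/mL. MIC taken as the lowest antibiotic concentration preventing visible growth after 24 h at 35 °C.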

Pseudomonas aeruginosa = assay: Antimicrobial activity derived as minimum inhibitory concentration are determined using brain-heart infusion medium against Pseudomonas aeruginosa ATCC 10145; assay type: functional; summary of the method: as §1
Salmonella paratyphi = assay: Antimicrobial activity derived as minimum inhibitory concentration are determined using brain-heart infusion medium against Salmonella paratyphi B0248 K(Sclavo); assay type: functional, Salmonella enterica subsp. enterica serovar Paratyphi A; settings: Salmonella enterica
Summary of the method: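 Broth dilution in brain-heart infusion. Inoculum 10^6 cells/mL. Incubated 24 h at 35 °C. MIC taken as the lowest antibiotic concentration that prevented visible growth.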

Staphylococcus aureus [1] = assay: Effective dose against Staphylococcus aureus in mice for peroral administration.; assay type: functional; settings: po
Escherichia coli = assay: Antimicrobial activity derived as minimum inhibitory concentration are determined using brain-heart infusion medium against Escherichia coli ML/35.; assay type: functional; summary of the method: as §1
Staphylococcus aureus [2] = assay: Antimicrobial activity derived as minimum inhibitory concentration are determined using brain-heart infusion medium against Staphylococcus aureus 209 P(FDA); assay type: functional; summary of the method: as §1
Staphylococcus aureus [3] = assay: Effective dose against Staphylococcus aureus in mice for subcutaneous administration.; assay type: functional; settings: sc
Staphylococcus aureus [4] = assay: Effective dose against infection of the mice due to Staphylococcus aureus administered perorally; assay type: functional; settings: po

Compound | MIC (Klebsiella pneumoniae) [µg/mL] | MIC (Pseudomonas aeruginosa) [µg/mL] | MIC (Salmonella paratyphi) [µg/mL] | ED50 (Staphylococcus aureus [1]) [mg/kg] | MIC (Escherichia coli) [µg/mL] | MIC (Staphylococcus aureus [2]) [µg/mL] | ED50 (Staphylococcus aureus [3]) [mg/kg] | ED50 (Staphylococcus aureus [4]) [mg/kg]
COC1/C=C/OC2(C)Oc3c(C)c(O)c4c(O)c(c(-[n+]5cccc(C(N)=O)c5)c(O)c4c3C2=O)NC(=O)/C(C)=C\C=C\C(C)C(O)C(C)C(O)C(C)C(OC(C)=O)C1C.[Br-] (centres undefined) | > 50 | > 50 | > 50 | > 20 | > 50 | 0.1 |  | 
COC1/C=C/OC2(C)Oc3c(C)c(O)c4c(O)c(c5c([n-]c6c7ccccc7cc[n+]65)c4c3C2=O)NC(=O)/C(C)=C\C=C\C(C)C(O)C(C)C(O)C(C)C(OC(C)=O)C1C (centres undefined) | 12 (≈ 14.6 µM) | 0.7 (≈ 0.852 µM) | 3 (≈ 3.65 µM) | 2.22 | 12 (≈ 14.6 µM) | < 0.005 | 0.81 | 
COC1/C=C/OC2(C)Oc3c(C)c(O)c4c(O)c(c5c([n-]c6cc(C)cc[n+]65)c4c3C2=O)NC(=O)/C(C)=C\C=C\C(C)C(O)C(C)C(O)C(C)C(OC(C)=O)C1C (centres undefined) | 25 (≈ 31.8 µM) | 15 (≈ 19.1 µM) | 6 (≈ 7.63 µM) |  | 6 (≈ 7.63 µM) | < 0.005 |  | > 10
COC(=O)c1ccc[n+](-c2c3c(O)c4c(O)c(C)c5c(c4c2O)C(=O)C(C)(O/C=C/C(OC)C(C)C(OC(C)=O)C(C)C(O)C(C)C(O)C(C)/C=C/C=C(/C)C(=O)N3)O5)c1.[Br-] (centres undefined) | > 50 | > 50 | 25 |  | > 50 | 0.07 |  | 
COC1/C=C/OC2(C)Oc3c(C)c(O)c4c(O)c(c5c([n-]c6ccc(C)c[n+]65)c4c3C2=O)NC(=O)/C(C)=C\C=C\C(C)C(O)C(C)C(O)C(C)C(OC(C)=O)C1C (centres undefined) | 12 (≈ 15.3 µM) | 3 (≈ 3.82 µM) | 6 (≈ 7.63 µM) | > 5 | 6 (≈ 7.63 µM) | < 0.005 | > 2.5 | 
COC1/C=C/OC2(C)Oc3c(C)c(O)c4c(O)c(c5c([n-]c6cccc[n+]65)c4c3C2=O)NC(=O)/C(C)=C\C=C\C(C)C(O)C(C)C(O)C(C)C(OC(C)=O)C1C (centres undefined) | 6 (≈ 7.77 µM) | 6 (≈ 7.77 µM) | 3 (≈ 3.89 µM) | 10.3 | 3 (≈ 3.89 µM) | < 0.005 | 0.21 | 
CC[N+](CC)(CC)c1c2c(O)c3c(O)c(C)c4c(c3c1O)C(=O)C(C)(O/C=C/C(OC)C(C)C(OC(C)=O)C(C)C(O)C(C)C(O)C(C)/C=C/C=C(/C)C(=O)N2)O4.[Br-] (centres undefined) | 50 | 12 | 25 | > 20 | > 50 | 0.005 |  | 
COC1/C=C/OC2(C)Oc3c(C)c(O)c4c(O)c(c5c([n-]c6c(C)ccc[n+]65)c4c3C2=O)NC(=O)/C(C)=C\C=C\C(C)C(O)C(C)C(O)C(C)C(OC(C)=O)C1C (centres undefined) | 6 (≈ 7.63 µM) | 0.7 (≈ 0.891 µM) | 6 (≈ 7.63 µM) | > 10 | 6 (≈ 7.63 µM) | < 0.005 | 0.47 | 
COC1/C=C/OC2(C)Oc3c(C)c(O)c4c(O)c(c5c([n-]c6ccc(OCc7ccccc7)c[n+]65)c4c3C2=O)NC(=O)/C(C)=C\C=C\C(C)C(O)C(C)C(O)C(C)C(OC(C)=O)C1C (centres undefined) | > 50 | 50 (≈ 56.9 µM) | > 50 |  | 50 (≈ 56.9 µM) | < 0.005 |  | 
COC1/C=C/OC2(C)Oc3c(C)c(O)c4c(O)c(c(-[n+]5ccc(C(C)(C)C)cc5)c(O)c4c3C2=O)NC(=O)/C(C)=C\C=C\C(C)C(O)C(C)C(O)C(C)C(OC(C)=O)C1C.[Br-] (centres undefined) | > 50 | > 50 | > 50 |  | > 50 | 0.01 |  | 
COC1/C=C/OC2(C)Oc3c(C)c(O)c4c(O)c(c(-[n+]5ccccc5)c(O)c4c3C2=O)NC(=O)/C(C)=C\C=C\C(C)C(O)C(C)C(O)C(C)C(OC(C)=O)C1C.[Br-] (centres undefined) | > 50 | 12 | 50 | > 20 | > 50 | 0.005 |  | 
CO[C@H]1/C=C/O[C@@]2(C)Oc3c(C)c(O)c4c(O)c(c(/C=N/N5CCN(C)CC5)c(O)c4c3C2=O)NC(=O)/C(C)=C\C=C\[C@H](C)[C@H](O)[C@@H](C)[C@@H](O)[C@@H](C)[C@H](OC(C)=O)[C@@H]1C [RIFAMPIN] | 25 (≈ 30.4 µM) | 12 (≈ 14.6 µM) | 12 (≈ 14.6 µM) | 0.14 | 6 (≈ 7.29 µM) | < 0.005 | 0.14 | 
